Data set [1] concerns Trypanosoma brucei. The data set can be described thus: Antitrypanosomal activity against bloodstream form of Trypanosoma brucei 427-221a assessed as growth inhibition measured after 72 hrs by resazurin dye based assay.
Data set [2] in a line: Selectivity index, ratio of GI50 for human HL60 cells to GI50 for bloodstream form of Trypanosoma brucei 427-221a. The format is toxicity. Conditions: read-out: RatioGI50.
The nature of data set [3]: Cytotoxicity against human HL60 cells assessed as growth inhibition after 24 hrs by resazurin dye based assay. Type of data set: cell-based, HL-60. Put shortly: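 HL-60 cells seeded at 5 × 10^4 ml^-1 in Baltz medium with 16.7% heat-inactivated bovine serum, 0.9% DMSO. 37 °C, 5% CO2. Tenfold dilutions from 100 μM to 1 pM. After 24 h, resazurin added and incubation continued a further 48 h. Absorbance read at 570 nm, reference 630 nm. GI50 by linear interpolation against DMSO-only wells. Mean ± SD of three independent experiments.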

Data set [4] concerns Trypanosoma brucei. The data set can be described thus: Antitrypanosomal activity against bloodstream form of Trypanosoma brucei 427-221a assessed as increase in iono-phoresis by measuring cell swelling at 100 uM measured every 10 mins for 1 hr by light scattering based microplate reader analysis. Type of data set: functional, organism-based. Put shortly: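 Light-scattering swelling assay. Bloodstream forms at 5 × 10^7 cells ml^-1 in Baltz medium with 100 μM ionophore and 0.9% DMSO; controls had DMSO only. Absorbance at 490 nm read every 10 min for one hour. A fall in absorbance is taken as a rise in cell volume. Means of three experiments.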

A short description of data set [5]: Antiproliferative activity against human HMLER cells assessed as reduction in cell viability after 72 hrs by Cell-Titer Blue reagent based fluorescence microplate reader analysis. Type of data set: functional.

Activity calls are given as the source filed them. The calls are words filed in the database; no cut-off is given here. Where only a bound is given, the exact number is not on record here.

As usually defined, the GI50 is the concentration that inhibits growth by half. Take `CC[C@@H](C(=O)[C@@H](C)[C@@H](O)[C@H](C)[C@@H]1O[C@@H]([C@@H](CC)C(=O)ONC(=O)c2ccccc2O)CC[C@@H]1C)[C@H]1O[C@]2(C=CC(=O)[C@]3(CC[C@@](C)([C@H]4CC[C@](O)(CC)[C@H](C)O4)O3)O2)[C@H](C)C[C@@H]1C`: the GI50 with Trypanosoma brucei [1] amounted to 34 nM. For the same molecule, in data set [2], the selectivity ratio is 56.8. Further, the 50% growth inhibitory concentration (GI50) at 24 h in data set [3] was determined as 1.93 µM. For the same molecule, the result in the data set on Trypanosoma brucei [4] was inactive.
For the molecule `CC[C@@H](C(=O)[C@@H](C)[C@@H](O)[C@H](C)[C@@H]1O[C@@H]([C@@H](CC)C(=O)OCC(F)(F)F)CC[C@@H]1C)[C@H]1O[C@]2(C=CC(=O)[C@]3(CC[C@@](C)([C@H]4CC[C@](O)(CC)[C@H](C)O4)O3)O2)[C@H](C)C[C@@H]1C`, in the data set with Trypanosoma brucei [1], the 50% growth inhibitory concentration (GI50) worked out at 3010 nM. In data set [2], the selectivity ratio was over 33.2. Moreover, the concentration for 50% growth inhibition (GI50) at 24 h in data set [3] was over 100 µM.
On to `CC[C@@H](C(=O)[C@@H](C)[C@@H](O)[C@H](C)[C@@H]1O[C@@H]([C@@H](CC)C(=O)O)CC[C@@H]1C)[C@H]1O[C@]2(C=CC(=O)[C@]3(CC[C@@](C)([C@H]4CC[C@](O)(CC)[C@H](C)O4)O3)O2)[C@H](C)C[C@@H]1C`, for which the GI50 in the data set with Trypanosoma brucei [1] stood at 37 nM. Besides, the selectivity ratio in data set [2] came out at 252. Besides, the GI50 at 24 h in data set [3] was 9.21 µM. The outcome in the data set with Trypanosoma brucei [4] was Active.
For `CC[C@@H](C(=O)[C@@H](C)[C@@H](O)[C@H](C)[C@@H]1O[C@@H]([C@@H](CC)C(=O)OCC(F)(F)F)CC[C@@H]1C)[C@H]1O[C@]2(C=C[C@@H](O)[C@]3(CC[C@@](C)([C@H]4CC[C@](O)(CC)[C@H](C)O4)O3)O2)[C@H](C)C[C@@H]1C`, the concentration for 50% growth inhibition (GI50) in the data set with Trypanosoma brucei [1] stood at 2900 nM. The selectivity ratio in data set [2] was 11.2. Also, the GI50 at 24 h in data set [3] was determined as 32.5 µM.
The matching figures for `CC[C@@H](C(=O)[C@@H](C)[C@@H](O)[C@H](C)[C@@H]1O[C@@H]([C@@H](CC)C(=O)NCCc2ccc(F)cc2)CC[C@@H]1C)[C@H]1O[C@]2(C=CC(=O)[C@]3(CC[C@@](C)([C@H]4CC[C@](O)(CC)[C@H](C)O4)O3)O2)[C@H](C)C[C@@H]1C`: 2990 nM, 31.7 and 94.7 µM.
The matching figures for `CC[C@@H](C(=O)[C@@H](C)[C@@H](O)[C@H](C)[C@@H]1O[C@@H]([C@@H](CC)C(=O)NCCc2ccc(F)cc2)CC[C@@H]1C)[C@H]1O[C@]2(C=C[C@@H](O)[C@]3(CC[C@@](C)([C@H]4CC[C@](O)(CC)[C@H](C)O4)O3)O2)[C@H](C)C[C@@H]1C`: 2870 nM, 4 and 11.6 µM.
`CC[C@@H](C(=O)[C@@H](C)[C@@H](O)[C@H](C)[C@@H]1O[C@@H]([C@@H](CC)C(=O)O)CC[C@@H]1C)[C@H]1O[C@]2(C=C[C@@H](O)[C@]3(CC[C@@](C)([C@H]4CC[C@](O)(CC)[C@H](C)O4)O3)O2)[C@H](C)C[C@@H]1C` [SALINOMYCIN]: the GI50 in the data set on Trypanosoma brucei [1] was determined as 210 nM. Also, in data set [2], the selectivity ratio was 31.6. Besides, in data set [3], the concentration for 50% growth inhibition (GI50) at 24 h was found to be 6.63 µM.
As for `C#CCNC(=O)[C@H](CC)[C@H]1CC[C@H](C)[C@H]([C@@H](C)[C@H](O)[C@H](C)C(=O)[C@H](CC)[C@H]2O[C@]3(C=C[C@@H](O)[C@]4(CC[C@@](C)([C@H]5CC[C@](O)(CC)[C@H](C)O5)O4)O3)[C@H](C)C[C@@H]2C)O1`, the GI50 in the data set with Trypanosoma brucei [1] was found to be 3060 nM. Further, the selectivity ratio in data set [2] turned out to be 11.6. Besides, the GI50 at 24 h in data set [3] stood at 35.5 µM.
The matching figures for `C#CCNC(=O)[C@H](CC)[C@H]1CC[C@H](C)[C@H]([C@@H](C)[C@H](O)[C@H](C)C(=O)[C@H](CC)[C@H]2O[C@]3(C=C[C@@H](NCC#C)[C@]4(CC[C@@](C)([C@H]5CC[C@](O)(CC)[C@H](C)O5)O4)O3)[C@H](C)C[C@@H]2C)O1`: 3040 nM, 12.8 and 38.9 µM.
In the case of `CC[C@@H](C(=O)[C@@H](C)[C@@H](O)[C@H](C)[C@@H]1O[C@@H]([C@@H](CC)C(=O)ONC(=O)c2ccccc2O)CC[C@@H]1C)[C@H]1O[C@]2(C=C[C@@H](O)[C@]3(CC[C@@](C)([C@H]4CC[C@](O)(CC)[C@H](C)O4)O3)O2)[C@H](C)C[C@@H]1C`, in the data set with Trypanosoma brucei [1], the GI50 was found to be 35 nM. In addition, the selectivity ratio in data set [2] is 60.6. Moreover, the GI50 at 24 h in data set [3] came to 2.12 µM. The result in the data set on Trypanosoma brucei [4] was inactive.
The matching figures for `CC[C@@H](C(=O)[C@@H](C)[C@@H](O)[C@H](C)[C@@H]1O[C@@H]([C@@H](CC)C(=O)ONC(=O)c2ccccc2)CC[C@@H]1C)[C@H]1O[C@]2(C=CC(=O)[C@]3(CC[C@@](C)([C@H]4CC[C@](O)(CC)[C@H](C)O4)O3)O2)[C@H](C)C[C@@H]1C`: 32 nM, 70, 2.24 µM and “inactive”.
Take `C#CCOC(=O)[C@H](CC)[C@H]1CC[C@H](C)[C@H]([C@@H](C)[C@H](O)[C@H](C)C(=O)[C@H](CC)[C@H]2O[C@]3(C=CC(=O)[C@]4(CC[C@@](C)([C@H]5CC[C@](O)(CC)[C@H](C)O5)O4)O3)[C@H](C)C[C@@H]2C)O1`: the concentration for 50% growth inhibition (GI50) in the data set with Trypanosoma brucei [1] worked out at 3030 nM. Further, in data set [2], the selectivity ratio stood at 9.8. In addition, the GI50 at 24 h in data set [3] was 29.6 µM.
As to `C#CCOC(=O)[C@H](CC)[C@H]1CC[C@H](C)[C@H]([C@@H](C)[C@H](O)[C@H](C)C(=O)[C@H](CC)[C@H]2O[C@]3(C=C[C@@H](O)[C@]4(CC[C@@](C)([C@H]5CC[C@](O)(CC)[C@H](C)O5)O4)O3)[C@H](C)C[C@@H]2C)O1`, the GI50 in the data set on Trypanosoma brucei [1] was determined as 2930 nM. In addition, the selectivity ratio in data set [2] was 10.2. Besides, in data set [3], the concentration for 50% growth inhibition (GI50) at 24 h was 30 µM.
`C#CCNC(=O)[C@H](CC)[C@H]1CC[C@H](C)[C@H]([C@@H](C)[C@H](O)[C@H](C)C(=O)[C@H](CC)[C@H]2O[C@]3(C=CC(=O)[C@]4(CC[C@@](C)([C@H]5CC[C@](O)(CC)[C@H](C)O5)O4)O3)[C@H](C)C[C@@H]2C)O1`: the GI50 in the data set on Trypanosoma brucei [1] worked out at 3180 nM. The selectivity ratio in data set [2] turned out to be 12.1. Also, the GI50 at 24 h in data set [3] is 38.6 µM.
The matching figures for `Cc1ccc(C(=O)Nc2ccc(S(=O)(=O)O)c3cc(S(=O)(=O)O)cc(S(=O)(=O)O)c23)cc1NC(=O)c1cccc(NC(=O)Nc2cccc(C(=O)Nc3cc(C(=O)Nc4ccc(S(=O)(=O)O)c5cc(S(=O)(=O)O)cc(S(=O)(=O)O)c45)ccc3C)c2)c1` [SURAMIN]: 32 nM, over 3120 and over 100 µM.
As a reminder, the IC50 is the concentration at which inhibition is half-maximal. `C#CCN[C@@H]1C=C[C@]2(O[C@H]([C@@H](CC)C(=O)[C@@H](C)[C@@H](O)[C@H](C)[C@@H]3O[C@@H]([C@@H](CC)C(=O)O)CC[C@@H]3C)[C@@H](C)C[C@H]2C)O[C@@]12CC[C@@](C)([C@H]1CC[C@](O)(CC)[C@H](C)O1)O2`: the 50% growth inhibitory concentration (GI50) with Trypanosoma brucei [1] is 35 nM. For the same molecule, the selectivity ratio in data set [2] came out at 300. Besides, in data set [5], the IC50 was found to be 100 nM. Further, in data set [3], the concentration for 50% growth inhibition (GI50) at 24 h is 10.5 µM. Also, the outcome with Trypanosoma brucei [4] was Active.
In the case of `CC[C@@H](C(=O)[C@@H](C)[C@@H](O)[C@H](C)[C@@H]1O[C@@H]([C@@H](CC)C(=O)ONC(=O)c2ccccc2)CC[C@@H]1C)[C@H]1O[C@]2(C=C[C@@H](O)[C@]3(CC[C@@](C)([C@H]4CC[C@](O)(CC)[C@H](C)O4)O3)O2)[C@H](C)C[C@@H]1C`, the 50% growth inhibitory concentration (GI50) in the data set on Trypanosoma brucei [1] is 170 nM. Also, the selectivity ratio in data set [2] worked out at 21.1. In data set [3], the 50% growth inhibitory concentration (GI50) at 24 h is 3.58 µM.

Source of the values: ChEMBL document CHEMBL4346706, “Anti-trypanosomal activity of doubly modified salinomycin derivatives” (Eur J Med Chem, 2019).
